These results are taken from ChEMBL document CHEMBL1641561, “Evaluation of hadacidin analogues” (Bioorg Med Chem Lett, 2011).

As a reminder, the inhibition is the change of the read-out against control, counted positive when it falls.

The nature of experiment [1]: Inhibition of adenylosuccinate synthase at 5:1 aspartate to compound ratio.
Experiment [2] can be described thus: Inhibition of adenylosuccinate synthase at 1:1 aspartate to compound ratio.
A short description of experiment [3]: Inhibition of adenylosuccinate synthase at 10 mM. The method in brief: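 Recombinant His-tagged AdSS (pMOB45 in E. coli BL21(DE3), IPTG-induced at 18 °C, IMAC-purified); 2.0 µg per 100 µl reaction in 20 mM Hepes pH 7.5, 50 µM IMP, 25 µM GTP, 500 µM MgCl2, 10 mM test compound. Started at room temperature with 100 or 500 µM aspartate, frozen after 5 min. Adenylosuccinate quantified by HPLC (266 nm, pH 4.4 phosphate/PIC A/methanol), peak areas over three runs.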

Calls of active or inactive are those of the source. The calls are words filed in the database; no cut-off is given here.

With `O=CN(O)CCCC(=O)O`, the inhibition result in experiment [1] and in experiment [2] was “inactive” in each case.
For the molecule `O=CN(O)CCC(=O)O`, the inhibition entry in experiment [1] and in experiment [2] was “inactive” each time.
On to `O=CN(O)C(CC(=O)O)C(=O)O` (centres undefined), for which, in experiment [2] (concentration not given here), the inhibition is 30%.
Consider `CCC(C)C(C(=O)O)N(O)C=O` (centres undefined), for which the inhibition result in experiment [1] was “inactive”. The inhibition entry in experiment [2] is “Active”.
On the same counts, the results for `CCC(C(=O)O)N(O)C=O` (centres undefined) are “inactive” and “Active”.
`O=CN(O)CCCCC(=O)O`: the inhibition result in experiment [1] and in experiment [2] was “inactive” throughout.
Turning to `O=C(O)CNO`, the inhibition entry in experiment [1] and in experiment [2] was “inactive” throughout.
With `O=C(O)CCCNO`, the inhibition entry in experiment [1] and in experiment [2] was “inactive” each time.
Take `CC(CCC(=O)O)NO` (centres undefined): the inhibition entry in experiment [1] and in experiment [2] was “inactive” throughout.
Consider `O=C(O)CCNO`, for which the inhibition entry in experiment [1] and in experiment [2] was “inactive” each time.
On to `O=CN(O)CC(=O)O`, for which the inhibition entry in experiment [3] is “Active”. For the same molecule, the inhibition in experiment [1] (concentration not given here) is 80%. Also, the inhibition result in experiment [2] was “inactive”.
As to `CC(CCC(=O)O)N(O)C=O` (centres undefined), the inhibition entry in experiment [1] and in experiment [2] was “inactive” throughout.
In the case of `CC(C(=O)O)N(O)C=O` (centres undefined), the figures for the inhibition in experiment [1] (concentration not given here) and in experiment [2] (concentration not given here) were 50% and 90%, respectively.
As to `O=CN(O)C(CCC(=O)O)C(=O)O` (centres undefined), in experiment [2] (concentration not given here), the inhibition came out at 60%.
Take `CCCC(C(=O)O)N(O)C=O` (centres undefined): in experiment [1], the inhibition entry is “inactive”. Also, the inhibition entry in experiment [2] is “Active”.
